Results reported in ChEMBL document CHEMBL4842318, “A γ-lactam siderophore antibiotic effective against multidrug-resistant Pseudomonas aeruginosa, Klebsiella pneumoniae, and Acinetobacter spp” (Eur J Med Chem, 2021).

Assays:
[1] = tested on: Pseudomonas aeruginosa; experiment: Antibacterial activity against Pseudomonas aeruginosa isolate PR-564 leucine at 533 residue assessed as inhibition of bacterial growth by microdilution method; assay type: functional
In short: (§1)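 Broth microdilution in Chelex-treated, iron-depleted cation-adjusted Mueller-Hinton broth, following the protocol used for siderophore-containing antibiotics; inoculum lowered to 6 × 10^4 cfu/mL; MIC read as growth inhibition, in μg/mL.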

[2] = tested on: Acinetobacter baumannii; experiment: Antibacterial activity against carbapenem susceptible Acinetobacter baumannii isolate PR-464 assessed as inhibition of bacterial growth in presence of 20 ug/ml sulbactam by microdilution method; assay type: functional; conditions: dose 20 µg/ml
In short: (§2)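 MIC by broth microdilution using iron-depleted (Chelex-treated) cation-adjusted Mueller-Hinton broth and 6 × 10^4 cfu/mL inoculum. Compound serially diluted with sulbactam held constant at 20 μg/mL.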

[3] = tested on: Acinetobacter baumannii; experiment: Antibacterial activity against carbapenem susceptible Acinetobacter baumannii isolate PR-478 assessed as bacterial growth inhibition by microdilution method; assay type: functional
In short: (§3)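 Broth microdilution MIC in iron-depleted (Chelex resin-treated) cation-adjusted Mueller-Hinton broth, following the protocol used for siderophore-containing antibiotics. Inoculum was lowered to 6 × 10^4 cfu/mL.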

[4] = Antibacterial activity against carbapenem susceptible Acinetobacter nosocomialis isolate PR-362 assessed as bacterial growth inhibition by microdilution method; assay type: functional; in short: as §3
[5] = Antibacterial activity against carbapenem susceptible Acinetobacter nosocomialis isolate PR-412 assessed as bacterial growth inhibition by microdilution method; assay type: functional; in short: as §3
[6] = Antibacterial activity against carbapenem susceptible Acinetobacter nosocomialis isolate PR-412 assessed as inhibition of bacterial growth in presence of 20 ug/ml sulbactam by microdilution method; assay type: functional; conditions: dose 20 µg/ml; in short: as §2
[7] = tested on: Acinetobacter baumannii; experiment: Antibacterial activity against carbapenem resistant Acinetobacter baumannii isolate PR-459 assessed as bacterial growth inhibition by microdilution method; assay type: functional; in short: as §1
[8] = tested on: Acinetobacter baumannii; experiment: Antibacterial activity against carbapenem resistant Acinetobacter baumannii isolate PR-345 assessed as inhibition of bacterial growth at 1:1 compound to sulbactam concentration by microdilution method; assay type: functional
In short: (§4)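 Iron-depleted (Chelex-treated) cation-adjusted Mueller-Hinton broth microdilution; inoculum 6 × 10^4 cfu/mL. Test agent and sulbactam mixed 1:1 by mass and serially 2-fold diluted together. MIC in μg/mL.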

[9] = target: COX-1 (Homo sapiens, UniProt P23219); experiment: Inhibition of COX-1 (unknown origin) at 30 uM
[10] = Substrate activity at IMP-1 (unknown origin) assessed as Kcat by measuring hydrolysis by spectrophotometry; assay type: ADME
In short: (§5)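 Substrate hydrolysis (600 μM start) followed at 336 nm (Δε336 = −4362 M−1 cm−1, 0.2 cm cuvette) to completion; velocities over 10 s intervals along progress curve; Km, Vmax from double reciprocal plot, kcat = Vmax/[E].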

[11] = tested on: Acinetobacter baumannii; experiment: Antibacterial activity against carbapenem resistant Acinetobacter baumannii isolate PR-387 assessed as inhibition of bacterial growth at 1:1 compound to sulbactam concentration by microdilution method; assay type: functional; in short: as §4
[12] = Metabolic stability in human microsomes assessed as half life; assay type: ADME, Microsome
[13] = tested on: Acinetobacter baumannii; experiment: Antibacterial activity against carbapenem resistant Acinetobacter baumannii isolate PR-423 assessed as inhibition of bacterial growth in presence of 20 ug/ml sulbactam by microdilution method; assay type: functional; conditions: dose 20 µg/ml
[14] = tested on: Pseudomonas aeruginosa; experiment: Antibacterial activity against Pseudomonas aeruginosa isolate PR-627 leucine at 533 residue assessed as inhibition of bacterial growth by microdilution method; assay type: functional; in short: as §1
[15] = tested on: Acinetobacter baumannii; experiment: Antibacterial activity against carbapenem susceptible Acinetobacter baumannii isolate PR-434 assessed as inhibition of bacterial growth in presence of 20 ug/ml sulbactam by microdilution method; assay type: functional; conditions: dose 20 µg/ml; in short: as §2
[16] = tested on: Acinetobacter baumannii; experiment: Antibacterial activity against carbapenem resistant Acinetobacter baumannii isolate PR-401 assessed as inhibition of bacterial growth at 1:1 compound to sulbactam concentration by microdilution method; assay type: functional; in short: as §4
[17] = tested on: Acinetobacter baumannii; experiment: Antibacterial activity against carbapenem resistant Acinetobacter baumannii isolate PR-345 assessed as bacterial growth inhibition by microdilution method; assay type: functional; in short: as §1
[18] = tested on: Acinetobacter baumannii; experiment: Antibacterial activity against carbapenem susceptible Acinetobacter baumannii isolate PR-340 assessed as bacterial growth inhibition by microdilution method; assay type: functional; in short: as §3
[19] = tested on: Acinetobacter baumannii; experiment: Antibacterial activity against carbapenem resistant Acinetobacter baumannii isolate PR-380 assessed as bacterial growth inhibition by microdilution method; assay type: functional; in short: as §1
[20] = target: T1, CYP2C8 (Homo sapiens, UniProt P10632); experiment: Inhibition of CYP2C8 (unknown origin) at 100 uM; assay type: ADME
T1 sequence (P10632 whole entry): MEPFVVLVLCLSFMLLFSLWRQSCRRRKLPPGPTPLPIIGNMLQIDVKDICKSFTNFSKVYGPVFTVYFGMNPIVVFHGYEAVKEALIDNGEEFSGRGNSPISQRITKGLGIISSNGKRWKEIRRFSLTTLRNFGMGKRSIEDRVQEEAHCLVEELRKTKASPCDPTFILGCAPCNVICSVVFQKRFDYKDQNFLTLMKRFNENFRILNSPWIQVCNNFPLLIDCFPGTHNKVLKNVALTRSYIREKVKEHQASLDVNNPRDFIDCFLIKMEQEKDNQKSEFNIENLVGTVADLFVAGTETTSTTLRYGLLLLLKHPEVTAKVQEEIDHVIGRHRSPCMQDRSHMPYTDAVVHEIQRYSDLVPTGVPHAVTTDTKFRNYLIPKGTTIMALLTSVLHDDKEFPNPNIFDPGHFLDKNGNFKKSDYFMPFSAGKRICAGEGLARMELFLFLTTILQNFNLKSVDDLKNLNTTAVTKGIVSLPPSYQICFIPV

[21] = tested on: Acinetobacter baumannii; experiment: Antibacterial activity against carbapenem resistant Acinetobacter baumannii isolate PR-314 assessed as inhibition of bacterial growth at 1:1 compound to sulbactam concentration by microdilution method; assay type: functional; in short: as §4
[22] = tested on: Acinetobacter baumannii; experiment: Antibacterial activity against carbapenem susceptible Acinetobacter baumannii isolate PR-464 assessed as bacterial growth inhibition by microdilution method; assay type: functional; in short: as §3
[23] = tested on: Acinetobacter baumannii; experiment: Antibacterial activity against carbapenem resistant Acinetobacter baumannii isolate PR-459 assessed as inhibition of bacterial growth in presence of 20 ug/ml sulbactam by microdilution method; assay type: functional; conditions: dose 20 µg/ml
[24] = Antibacterial activity against carbapenem susceptible Acinetobacter nosocomialis isolate PR-362 assessed as inhibition of bacterial growth at 1:1 compound to sulbactam concentration by microdilution method; assay type: functional
In short: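 Broth microdilution MIC in Chelex-treated, iron-depleted cation-adjusted Mueller-Hinton broth, inoculum 6 × 10^4 cfu/mL. Compound and sulbactam combined 1:1 by mass in a 2-fold dilution series.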

[25] = tested on: Pseudomonas aeruginosa; experiment: Antibacterial activity against wild type Pseudomonas aeruginosa isolate PR-567 assessed as inhibition of bacterial growth by microdilution method; assay type: functional; in short: as §3
[26] = tested on: Acinetobacter baumannii; experiment: Antibacterial activity against carbapenem susceptible Acinetobacter baumannii isolate PR-434 assessed as bacterial growth inhibition by microdilution method; assay type: functional; in short: as §3
[27] = Substrate activity at NDM1 (unknown origin) assessed as Kcat by measuring hydrolysis by spectrophotometry; assay type: ADME; in short: as §5
[28] = tested on: Acinetobacter baumannii; experiment: Antibacterial activity against carbapenem resistant Acinetobacter baumannii isolate PR-314 assessed as inhibition of bacterial growth in presence of 20 ug/ml sulbactam by microdilution method; assay type: functional; conditions: dose 20 µg/ml
[29] = tested on: Pseudomonas aeruginosa; experiment: Antibacterial activity against wild type Pseudomonas aeruginosa isolate PR-673 leucine at 533 residue assessed as inhibition of bacterial growth by microdilution method; assay type: functional; in short: as §3
[30] = Antibacterial activity against carbapenem susceptible Acinetobacter nosocomialis isolate PR-365 assessed as bacterial growth inhibition by microdilution method; assay type: functional; in short: as §3
[31] = Substrate activity at OXA-23 (unknown origin) assessed as Kcat by measuring hydrolysis by spectrophotometry; assay type: ADME

Chain of COX-1 (P23219 whole entry): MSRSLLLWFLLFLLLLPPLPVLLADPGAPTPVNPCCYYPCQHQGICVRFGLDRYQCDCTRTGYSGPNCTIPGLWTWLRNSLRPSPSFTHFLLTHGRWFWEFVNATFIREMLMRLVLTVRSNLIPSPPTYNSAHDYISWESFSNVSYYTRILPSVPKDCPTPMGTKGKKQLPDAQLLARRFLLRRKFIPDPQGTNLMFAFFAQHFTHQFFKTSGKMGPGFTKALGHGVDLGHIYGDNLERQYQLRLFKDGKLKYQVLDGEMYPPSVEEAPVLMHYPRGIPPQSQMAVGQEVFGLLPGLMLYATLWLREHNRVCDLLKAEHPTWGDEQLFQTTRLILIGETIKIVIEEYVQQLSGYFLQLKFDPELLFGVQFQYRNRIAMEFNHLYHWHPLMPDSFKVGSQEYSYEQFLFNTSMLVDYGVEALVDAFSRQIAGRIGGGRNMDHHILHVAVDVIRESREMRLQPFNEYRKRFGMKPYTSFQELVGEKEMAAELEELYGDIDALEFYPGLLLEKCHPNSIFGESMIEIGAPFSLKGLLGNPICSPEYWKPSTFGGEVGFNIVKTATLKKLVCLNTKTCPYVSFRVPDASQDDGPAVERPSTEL

Question: Which MIC [1] does the source give for `CC(C)(O/N=C(\C(=O)N[C@H]1CN2CC(C(=O)NCCN3C(=O)c4cc(O)c(O)cc4C3=O)=C(C(=O)O)N2C1=O)c1nc(N)sc1Cl)C(=O)O` here?
Answer: Its MIC is greater than 16 µg/mL.

Question: What about the MIC [2] of the same molecule?
Answer: The MIC was no more than 0.25 µg/mL.

Question: What about the MIC [3] of the same molecule?
Answer: Its MIC is 16 µg/mL.

Question: What about the MIC [4] of the same molecule?
Answer: Its MIC is greater than 16 µg/mL.

Question: And the MIC [5]?
Answer: The MIC was greater than 16 µg/mL.

Question: And the MIC [6]?
Answer: The MIC was no more than 0.25 µg/mL.

Question: And the MIC [7]?
Answer: The MIC was 16 µg/mL.

Question: What about the MIC [8] of the same molecule?
Answer: The MIC was 16 µg/mL.

Question: What about the inhibition at 30 µM [9] of the same molecule?
Answer: Its inhibition at 30 µM is greater than 50%.

Question: And the Kcat [10]?
Answer: The Kcat was 5 s⁻¹.

Question: What about the MIC [11] of the same molecule?
Answer: The MIC was 16 µg/mL.

Question: And the t1/2 [12]?
Answer: Its t1/2 is greater than 1 h.

Question: What about the MIC [13] of the same molecule?
Answer: The MIC was no more than 0.25 µg/mL.

Question: What about the MIC [14] of the same molecule?
Answer: The MIC was greater than 16 µg/mL.

Question: And the MIC [15]?
Answer: The MIC was no more than 0.25 µg/mL.

Question: And the MIC [16]?
Answer: The MIC was 8 µg/mL.

Question: And the MIC [17]?
Answer: Its MIC is greater than 16 µg/mL.

Question: What about the MIC [18] of the same molecule?
Answer: The MIC was greater than 16 µg/mL.

Question: And the MIC [19]?
Answer: The MIC was greater than 16 µg/mL.

Question: What about the inhibition at 100 µM [20] of the same molecule?
Answer: Its inhibition at 100 µM is 50%.

Question: And the MIC [21]?
Answer: The MIC was 4 µg/mL.

Question: And the MIC [22]?
Answer: The MIC was greater than 16 µg/mL.

Question: And the MIC [23]?
Answer: Its MIC is 4 µg/mL.

Question: And the MIC [24]?
Answer: Its MIC is no more than 0.25 µg/mL.

Question: What about the MIC [25] of the same molecule?
Answer: The MIC was no more than 0.25 µg/mL.

Question: And the MIC [26]?
Answer: The MIC was greater than 16 µg/mL.

Question: What about the Kcat [27] of the same molecule?
Answer: Its Kcat is 35 s⁻¹.

Question: And the MIC [28]?
Answer: The MIC was no more than 0.25 µg/mL.

Question: What about the MIC [29] of the same molecule?
Answer: Its MIC is greater than 16 µg/mL.

Question: What about the MIC [30] of the same molecule?
Answer: Its MIC is greater than 16 µg/mL.

Question: What about the Kcat [31] of the same molecule?
Answer: Its Kcat is “Nottraceable”.
